Measured values of several laboratories.
In brackets after ≈: the same amount, converted by molar mass.

Compound | tested on | assay | system | setting | measurement | value
Cc1ccc2[nH]nc(-c3nnc(Nc4cc(Cl)cc(Br)c4)s3)c2c1 | Staphylococcus epidermidis | microbial growth | ATCC12228 |  | MIC | 210 µg/mL (≈ 498 µM)
CCCCCCCCCCCCCCCCCCOc1ccccc1CC(=O)OCC[N+]1(C)CCCC1 | HOP-92 | cell growth or viability, SRB |  | 10 µM | inhibition | 67.3%
Cc1ccc2[nH]nc(-c3nnc(Nc4ccc(Br)cc4)s3)c2c1 | Staphylococcus epidermidis | microbial growth | ATCC12228 |  | MIC | 190 µg/mL (≈ 493 µM)
Cc1n[nH]c2ccc3nc(-c4ccc(C(=O)NCCN(C)C)cc4)c4c(c3c12)CCC(C)(C)C4 | K562 | cell growth or viability, resazurin |  | 72 h | GI50 | 6.4 µM
O=C(/C=C/c1cccc(C(=O)NO)c1)NO | OCI-Ly1 | cell growth or viability, ATP luminescence |  | 1 µM, 5 days | viability | 72.5%
O=C(NCCN1CCCCC1)c1ccc(-c2nc3ccc4[nH]ncc4c3c3c2CCCC3)cc1 | K562 | cell growth or viability, resazurin |  | 72 h | GI50 | 7.5 µM
CCCCCCCCCCCCCCCCCCOc1ccc(CC(=O)OCCC[N+](C)(C)C)cc1 | HOP-92 | cell growth or viability, SRB |  | 10 µM | inhibition | 22.1%
Cc1cc(Nc2nnc(-c3n[nH]c4ccc(C)cc34)s2)cc([N+](=O)[O-])c1 | Staphylococcus epidermidis | microbial growth | ATCC12228 |  | MIC | 208 µg/mL (≈ 568 µM)
CCCCCCCCCCCCCCCCCCOc1ccc(CC(=O)OCC[N+](CC)(CC)CC)cc1 | HOP-62 | cell growth or viability, SRB |  | 10 µM | inhibition | 2.95%
O=C(Nc1nccs1)c1ccc(-c2nc3ccc4[nH]ncc4c3c3c2CCCC3)cc1 | K562 | cell growth or viability, resazurin |  | 72 h | GI50 | > 10 µM
O=C(CCCCCCSc1ccc2ccccc2c1)NO | OCI-Ly1 | cell growth or viability, ATP luminescence |  | 1 µM, 5 days | viability | 154%
CN(C)CCNC(=O)c1ccc(-c2nc3ccc4[nH]ncc4c3c3c2CCCC3)c(F)c1 | K562 | cell growth or viability, resazurin |  | 72 h | GI50 | 1.1 µM
Cc1ccc2[nH]nc(-c3nnc(Nc4ccc(Cl)c(Br)c4)s3)c2c1 | Staphylococcus epidermidis | microbial growth | ATCC12228 |  | MIC | 235 µg/mL (≈ 558 µM)
Cc1n[nH]c2ccc3nc(-c4ccc(C(=O)N(C)CCN(C)C)cc4)c4c(c3c12)CCC(F)(F)C4 | K562 | cell growth or viability, resazurin |  | 72 h | GI50 | 9.1 µM
C=C[C@]1(C)C[C@@H](OC(=O)CS[C@@H]2C[C@H]3CC[C@@H](C2)N3C)[C@]2(C)[C@H](C)CC[C@]3(CCC(=O)[C@H]32)[C@@H](C)[C@@H]1O | Staphylococcus epidermidis | microbial growth |  | clinical isolate | MIC50 | 0.0312 µg/mL (≈ 0.0604 µM)
Cc1c2c(nn1C)CSCc1cc(n(C)n1)CSc1cc(c3ccccc3c1)OCCCc1c(C(=O)O)n(C)c3c-2c(Cl)ccc13 | Staphylococcus epidermidis | microbial growth, broth dilution |  | clinical isolate | MIC90 | 12.5 µM
CCCCCCCCCCCCCCCCCCOc1ccccc1CC(=O)OCCC[N+](C)(C)C | HOP-92 | cell growth or viability, SRB |  | 10 µM | inhibition | 60.4%
CN[C@H](CC(C)C)C(=O)N[C@H]1C(=O)N[C@@H](CC(N)=O)C(=O)N[C@H]2C(=O)N[C@H]3C(=O)N[C@H](C(=O)N[C@H](C(=O)O)c4cc(O)cc(O)c4-c4cc3ccc4O)[C@H](O)c3ccc(c(Cl)c3)Oc3cc2cc(c3O[C@@H]2O[C@H](CO)[C@@H](O)[C@H](O)[C@H]2O[C@H]2C[C@](C)(N)[C@H](O)[C@H](C)O2)Oc2ccc(cc2Cl)[C@H]1O | Staphylococcus epidermidis | microbial growth |  | clinical isolate | MIC50 | 0.5 µg/mL (≈ 0.345 µM)

Compound | tested on | assay | system | setting | measurement | value
CCCCCCCCCCCCCCCCCCOCC(COP(=O)([O-])OCC[N+](C)(C)C)OC (centres unmarked) | HOP-92 | cell growth or viability, SRB |  | 10 µM | inhibition | 40.1%
CC(=O)OC[C@H]1O[C@@H](n2cnc(N)nc2=O)[C@H](OC(C)=O)[C@@H]1OC(C)=O | OCI-Ly1 | cell growth or viability, ATP luminescence |  | 0.1 µM, 5 days | viability | 177%
CCCCCCCCCCCCCCCCCCOc1cccc(CC(=O)OCC[N+]2(C)CCCCC2)c1 | HOP-92 | cell growth or viability, SRB |  | 10 µM | inhibition | 19%
COc1c(N2C[C@@H]3CCCN[C@@H]3C2)c(F)cc2c(=O)c(C(=O)O)cn(C3CC3)c12 | Staphylococcus epidermidis | microbial growth, broth dilution |  | clinical isolate | MIC50 | 0.5 µg/mL (≈ 1.25 µM)
CN(C)CCNC(=O)c1ccc(-c2nc3ccc4[nH]ncc4c3c3c2CCCC3)s1 | K562 | cell growth or viability, resazurin |  | 72 h | GI50 | 0.805 µM
O=C(Nc1cccc(Br)c1)c1cccc(S(=O)(=O)N2CCCCCC2)c1 | OCI-Ly1 | cell growth or viability, ATP luminescence |  | 0.5 µM, 5 days | viability | 157%
CCCCCCCCCCCCCCCCCCOc1cccc(CC(=O)OCC[N+](C)(C)C)c1 | HOP-92 | cell growth or viability, SRB |  | 10 µM | inhibition | 12.2%
O=C(NO)c1ccc(CC(=O)N(CCO)c2ccccc2)cc1 | OCI-Ly1 | cell growth or viability, ATP luminescence |  | 1 µM, 5 days | viability | 74.7%
Cc1ccc2[nH]nc(-c3nnc(Nc4ccc(C(F)(F)F)cc4)s3)c2c1 | Staphylococcus epidermidis | microbial growth | ATCC12228 |  | MIC | 123 µg/mL (≈ 327 µM)
CN(C)CCNC(=O)c1ccc(-c2nc3ccc4[nH]ncc4c3c3c2CC(F)(F)CC3)cc1 | K562 | cell growth or viability, resazurin |  | 72 h | GI50 | 3.1 µM
O=C(CCCCCCC(=O)Nc1ccccc1)NO | OCI-Ly1 | cell growth or viability, ATP luminescence |  | 1 µM, 5 days | viability | 50.5%
CC[C@H]1OC(=O)[C@H](C)[C@@H](O[C@H]2C[C@@](C)(OC)[C@@H](O)[C@H](C)O2)[C@H](C)[C@@H](O[C@@H]2O[C@H](C)C[C@H](N(C)C)[C@H]2O)[C@](C)(O)C[C@@H](C)/C(=N\OCOCCOC)[C@H](C)[C@@H](O)[C@]1(C)O | Staphylococcus epidermidis | microbial growth |  | clinical isolate | MIC90 | 64 µg/mL
O=C(Nc1ccc(Cl)cc1)C1CCCN(C(=O)c2cc(C(F)(F)F)cc(C(F)(F)F)c2)C1 (racemic) | OCI-Ly1 | cell growth or viability, ATP luminescence |  | 1 µM, 5 days | viability | 161%
CC(=O)NC[C@H]1CN(c2ccc(N3CCOCC3)c(F)c2)C(=O)O1 | Staphylococcus epidermidis | microbial growth | MRSE | clinical isolate | MIC90 | 2 µg/mL
CN(C)CCN(C)C(=O)c1ccc(-c2nc3ccc4[nH]ncc4c3c3c2CCCCC3)cn1 | K562 | cell growth or viability, resazurin |  | 72 h | GI50 | 9.2 µM
CCCCCCCCCCCCCCCCCCOc1cccc(CC(=O)OCC[N+]2(C)CCOCC2)c1 | HOP-62 | cell growth or viability, SRB |  | 10 µM | inhibition | 9.38%
CC1(C)S[C@@H]2[C@H](NC(=O)[C@H](N)c3ccccc3)C(=O)N2[C@H]1C(=O)O | Staphylococcus epidermidis | microbial growth | MRSE | clinical isolate | MIC90 | > 128 µg/mL
